Bioassay records from PubChem.
SIAE inh: human SIAE inhibitors, primary screen, biochemical, fluorescence polarization, FP-Rh probe, 1536-well HTS; SIAE FP-Rh probe binding; inhibition, % at 9.66 µM; actives 0.69% (n = 370,000); AID 1053197, 2014;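 active = inhibition above a cutoff: mean of compounds within the control limits plus 3 SD of those, cut at about 17% in these data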;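 note: 0% = plate median of compound wells and 100% = probe without SIAE protein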
Target sequence (Q9HAT2 whole entry, looked up): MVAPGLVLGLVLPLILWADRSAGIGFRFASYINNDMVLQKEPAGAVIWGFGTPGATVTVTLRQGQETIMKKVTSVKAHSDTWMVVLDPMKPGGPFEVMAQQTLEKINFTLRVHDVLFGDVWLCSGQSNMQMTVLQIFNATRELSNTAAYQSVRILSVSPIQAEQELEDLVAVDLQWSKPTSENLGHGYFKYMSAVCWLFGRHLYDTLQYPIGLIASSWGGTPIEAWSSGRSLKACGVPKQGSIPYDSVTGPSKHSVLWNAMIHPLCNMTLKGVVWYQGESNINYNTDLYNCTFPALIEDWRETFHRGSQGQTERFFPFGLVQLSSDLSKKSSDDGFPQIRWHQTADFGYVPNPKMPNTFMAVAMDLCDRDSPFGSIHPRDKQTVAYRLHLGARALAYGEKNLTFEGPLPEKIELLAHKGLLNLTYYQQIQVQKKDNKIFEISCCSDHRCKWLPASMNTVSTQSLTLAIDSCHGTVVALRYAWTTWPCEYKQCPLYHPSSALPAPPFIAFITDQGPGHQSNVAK
TCR-CD3 inh: inhibitors of human TCR-CD3 interaction, primary screen, biochemical, fluorescence, TAMRA-labeled TCR probe; T-cell receptor (TCR); inhibition, % at 9.4 µM; actives 0.37% (n = 360,000); in the data active = inhibition above about 19%;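 note: recombinant mutant TCR 2C K166C tagged with TAMRA read by polarization; 0% = receptor in buffer alone and 100% = receptor with positive control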
mABHD4 FP: ABHD4 inhibitors, primary screen, biochemical, fluorescence polarization, mouse; (Lyso)-N-acylphosphatidylethanolamine lipase (Mus musculus), Q8VD66; inhibition, % at 8.92 µM; purified mABHD4, FP-Rh probe fluorescence polarization; actives 0.54% (n = 370,000);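 active = inhibition exceeding the mean over every tested compound plus 3 SD, cut at about 30% in these data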;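 note: 0% = plate median of compound wells and 100% = S159A mutant with DMSO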
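Test system: mouse ABHD4 enzyme, wild type. Reagent: FP-Rh fluorescent activity-based probe, added after compound pre-incubation. Timing: pre-incubation 45 min, probe exposure 60 min, at 25 °C. Technique: FP readout, ex 525 nm / em 598 nm. Benchmarks: high control S159A mutant with DMSO, low control median of compound wells.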
HTRA1 inhibitor: HTRA1 serine protease inhibitors, primary screen, biochemical, fluorescence polarization, HTS; Q92743; recombinant HTRA1, FP-rhodamine activity-based probe; inhibition, % at 5.96 µM; actives 0.5% (n = 340,000); AID 504803, 2011; in the data active = inhibition above about 36%;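 note: 0% = enzyme with DMSO and 100% = wells lacking enzyme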
PRMT1 FP inh: PRMT1 methyltransferase inhibitors, primary screen, biochemical, fluorescence polarization; recombinant PRMT1, activity-based probe fluorescence polarization; Protein arginine N-methyltransferase 1 (Homo sapiens), Q99873; actives 1.3% (n = 370,000); inhibition, % at 2.79 µM; AID 652257, 2013;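 active = inhibition above about 21% made by adding two undisclosed values, limit read from the data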
An asterisk follows results filed as active; x = not tested or not shown; ! = not active in a repeat. This is a sample that favours compounds with a hit; in the whole collection about 2.5% have one here.

SMILES | SIAE inh | TCR-CD3 inh | mABHD4 FP | HTRA1 inhibitor | PRMT1 FP inh
O=C(Nc1cccc(NC(=O)c2ccccc2Cl)c1)c1ccco1 | -5.8 | 0.1 | -3.5 | -7.5 | -0.5
c1ccc2cc3[nH]c(CNc4nc(N5CCOCC5)nc5c4ncn5-c4ccsc4)nc3cc2c1 | 7.9 | x | 25.1 | x | -3.6
COc1ccc(-n2c(Cc3cccs3)nnc2SCC(=O)Nc2ccc(OCc3ccccc3)cc2)cc1 | -13.6 | x | -26.7 | x | 4.5
COC(=O)c1ccc(NCc2cc(O)ccc2O)cc1O | 6.0 | 1.3 | 23.0 | 5.9 | 23.1*
CON=C(C(=O)NC1C(=O)N2C(C(=O)O)=C(CSc3nc(=O)c(=O)[nH]n3C)CSC12)c1csc(N)n1 (stereo unspecified) | -6.5 | 0.9 | -4.9 | 5.2 | 21.4*
Nc1ncnc2nc(SCc3ccc(Cl)cc3Cl)[nH]c12 | 21.3* | 5.0 | 6.9 | -1.2 | -1.9
COc1ccc(NS(=O)(=O)c2cccc(C(=O)N/N=C/c3cn(-c4ccccc4)nc3-c3ccccc3)c2)cc1 | -11.6 | 0.4 | -1.5 | -4.7 | 0.8
N#CCC[C@H]1CC[C@]2(CCCN(C(=O)c3ccno3)C2)O1 | 3.6 | x | -4.7 | x | 6.1
O=[N+]([O-])c1ccc(Cl)c2cccnc12 | 3.8 | -1.1 | -7.2 | 1.1 | -2.1
CC1(c2nnnn2-c2ccc3ccccc3c2)CSCC(=O)N1C1CC1 (stereo unspecified) | 1.6 | x | 3.4 | x | -0.8
COc1ccc(CN2C3=NC(c4ccccc4)CC(=O)N3/C(=C\c3ccccc3)C2c2ccccc2)c(OC)c1 (stereo unspecified) | -1.5 | x | -5.8 | x | 2.6
CC(C)=CCc1c2c(c3occ(-c4ccc(O)cc4)c(=O)c3c1O)C=CC(C)(C)O2 | -11.8 | 2.2 | -16.8 | -8.1 | 1.3
COc1ccc(C(c2c(O)ccc3ccccc23)N2CCOCC2)c(OC)c1 (stereo unspecified) | -14.3 | 6.3 | -30.4 | -75.7 | 67.4*
CCOC(=O)[C@]12CCCCC/C=C\1N(CCc1ccc(Cl)cc1)C(=O)[C@H]2CC(=O)N1CCN(C(=O)C2CC2)CC1 | 2.0 | x | -1.4 | x | -8.0
FC(F)(F)Oc1ccc(Cn2ccc3ccc(-c4ccc5ccn(Cc6ccc(OC(F)(F)F)cc6)c5c4)cc32)cc1 | 3.9 | x | 1.2 | x | 2.0
COc1ccc(Br)cc1C(=O)Nc1ccc(N2CCCC2)cc1 | 9.4 | 19.0* | 14.6 | 6.2 | -2.5
COC(=O)C(NNc1ccc(F)cc1)(NC(=O)c1ccccc1)C(F)(F)F (stereo unspecified) | -0.5 | 1.8 | 3.6 | -3.8 | 0.6
OCCN1CCN(C(=S)c2ccc(Br)cc2)CC1 | -2.2 | 0.6 | 4.8 | -2.0 | 21.6*
C[C@H]1C(c2ccccc2F)O[C@]2(C[C@H](O)c3c(ccc4ccccc34)O2)C[C@@H]1O (stereo partly specified) | -8.5 | x | -2.4 | x | 14.6
COc1ccc(NC(=S)NC(NC(=O)CCl)C(Cl)(Cl)Cl)c([N+](=O)[O-])c1 (stereo unspecified) | x | x | x | 41.8* | x
N#CC(c1ccc(Cl)cc1)c1ccc2c(C(F)(F)F)cc(C(F)(F)F)nc2n1 (stereo unspecified) | 22.8* | 6.5 | 14.1 | 19.6 | 0.5
COc1ccccc1OC(=O)CCc1nc2ccccc2s1 | 3.0 | 7.3 | 1.4 | 7.2 | 22.4*
CCC(c1nnc(SCC(=O)NCCc2ccc(Cl)cc2Cl)o1)N(C)C (stereo unspecified) | 0.2 | -11.5 | 3.5 | -3.6 | 21.4*
Cc1ccc(-c2cc(C(=O)N3CCN(c4ncccn4)CC3)c3cc(Br)ccc3n2)o1 | -4.4 | -7.0 | -1.4 | -8.5 | 49.4*
COc1ccc(NC(=O)N2CCC(c3nc4ccc(Cl)cc4[nH]3)CC2)cc1OC | -4.3 | x | 3.1 | x | 5.5
SMILES | SIAE inh | TCR-CD3 inh | mABHD4 FP | HTRA1 inhibitor | PRMT1 FP inh
Cc1cc(C)c(NC(=O)CSc2nnc(-c3ccncc3)n2Cc2ccco2)c(Cl)c1 | -4.5 | 0.1 | -6.8 | 4.8 | 22.2*
CNC(=O)c1c(C)[nH]c(=S)c(C#N)c1-c1ccco1 | 11.1 | -1.8 | 8.4 | 9.2 | 34.1*
CSCCCNC(=O)c1oc(=O)c2ccccc2c1-c1ccc(C)cc1 | -0.5 | x | -6.1 | x | 0.0
CC1=C(C#N)C(=O)NC(=O)/C1=C\c1ccc(-c2cc(C)c(C)cc2[N+](=O)[O-])o1 | -32.5 | -8.1 | 40.8* | 13.1 | 39.9*
COc1cc(C(=O)N/N=C/c2cn(Cc3cccc(F)c3)c3ccccc23)ccc1O | 29.5* | -6.3 | 5.3 | 2.9 | 7.4
COc1cc(CNn2c(C)n[nH]c2=S)cc(Cl)c1OCc1ccccc1 | 0.5 | -0.1 | -7.6 | -8.7 | 24.4*
CCN(CC)CCNc1cccc2sc3ccccc3c(=O)c12 | 3.0 | 1.4 | 9.4 | 5.6 | 2.1
CCOC(=O)c1c(N2C(=O)CC(Sc3ccccc3C(=O)O)C2=O)sc(C)c1C (stereo unspecified) | 1.2 | -3.2 | 15.6 | -8.7 | 49.2*
CC(C)=CCC/C(C)=C/CNCC(=O)N1c2ccccc2[C@]2(c3ccccc3)C[C@@H]3C(=O)N(C/C=C(\C)CCC=C(C)C)CC(=O)N3[C@H]12 | 3.0 | x | 14.7 | x | -1.6
CCOc1ccc(-n2c(C)cc(/C=N\NC(=O)CC(=O)NC3CCCCC3)c2C)cc1 | 3.5 | 10.9 | 2.9 | 1.7 | -1.6
COc1ccc(N2C(=O)CC(N3CCOCC3)C2=O)cc1 (stereo unspecified) | 0.4 | 0.8 | -3.1 | 9.5 | 21.3*
CN=c1scc(C)n1/N=C/c1ccc(O)cc1 | 4.1 | 3.6 | -5.3 | 8.6 | 3.5
CCC1CCCCN1C(=S)NN=C(C)c1ccccn1 (stereo unspecified) | -1.5 | -2.5 | 5.3 | x | 23.6*
COc1cc(NC(=O)c2cc3cccc(OC)c3o2)cc(C(=O)Nc2cccc(C(F)(F)F)c2)c1 | -137.2 | 44.7* | -45.1 | -65.8 | -1.1
CC(=O)N1N=C(c2cccc(NS(C)(=O)=O)c2)CC1c1cccs1 (stereo unspecified) | -4.0 | -0.8 | 11.5 | 1.5 | 0.6
Cc1cc(-c2n[nH]c(=S)n2N=Cc2ccc(OCc3ccccc3)cc2)n[nH]1 | 13.8 | x | 4.9 | x | 4.0
Nc1[nH]c(C(=O)c2ccccc2)c(-c2cccc3ccccc23)c1C(=O)c1c(-c2ccccc2)[nH]c2ccccc12 | 2.7 | x | 1.9 | x | 0.9
O=C(CN1CCN(c2ccc(O)cc2)CC1)Nc1ccc2c(c1)OCCO2 | 9.4 | -6.1 | 20.9 | 5.2 | 24.1*
Cc1ccc(C(=O)N/N=C/c2cn(Cc3ccccc3)c3ccccc23)cn1 | 8.0 | -2.0 | 4.0 | 2.0 | -1.1
O=C(O)c1ccc(N2C(=O)CSC2=S)cc1 | -7.5 | 1.3 | -9.1 | 4.8 | 10.1
COc1ccc([C@H]2OC(=O)C[C@@H]2C(=O)N2CCCCC2)cc1OC | -0.1 | x | 4.6 | x | -0.8
Cn1cc(C2(c3c[nH]c4ccccc34)CCN(C(=O)OC(C)(C)C)CC2)c2ccccc21 | 2.8 | x | -31.9 | x | -2.4
O=C1/C(=C\c2ccco2)CCC/C1=C\c1ccco1 | 0.7 | 1.2 | -5.4 | 19.3 | 21.7*
COc1cccc(CNC(=O)[C@H]2CCCN2C(=O)[C@H]2CCCN2C(=O)c2ccc(F)cc2F)c1 | 6.0 | 3.7 | 1.8 | x | -2.5
